{"source": "ChEMBL document CHEMBL3877308", "about": "“Design, synthesis and in vitro biological evaluation of oligopeptides targeting E. coli type I signal peptidase (LepB)” (Bioorg Med Chem, 2017)", "key": {"[1]": {"biological_target": "Signal peptidase I (Escherichia coli K-12) (UniProt P00803)", "sequence (P00803 whole entry)": "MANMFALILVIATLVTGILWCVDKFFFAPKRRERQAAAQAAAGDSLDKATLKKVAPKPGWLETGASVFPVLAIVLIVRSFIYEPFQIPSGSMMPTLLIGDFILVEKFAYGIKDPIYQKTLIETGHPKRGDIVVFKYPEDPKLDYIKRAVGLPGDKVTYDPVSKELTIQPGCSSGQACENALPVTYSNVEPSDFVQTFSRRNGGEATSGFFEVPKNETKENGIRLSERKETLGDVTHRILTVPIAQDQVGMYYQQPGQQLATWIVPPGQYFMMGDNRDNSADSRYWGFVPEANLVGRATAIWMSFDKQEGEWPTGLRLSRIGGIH", "test": "Inhibition of full length Escherichia coli His6-tagged LepB expressed in Escherichia coli C43(DE3) assessed as residual activity at 62.5 uM using dabcyl-VEVGGTATAGAFSRPGLE-(EDANS) as substrate preincubated for 10 mins followed by substrate addition measured for 2 hrs by FRET assay relative to control", "how_it_was_run": "(§1)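 Enzyme came from the membrane fraction, extracted with 1% reduced Triton X-100 and purified by metal-chelation chromatography in 0.5% detergent. FRET pair was dabcyl acceptor and EDANS donor. EcLepB (final about 50 nM) was pre-incubated with compound 10 min at 22 °C. Reaction was then run with 8 µM substrate, following the linear fluorescence increase at 22 °C for 2 h.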"}, "Staphylococcus aureus": {"system": "Staphylococcus aureus", "test": "Antibacterial activity against wild type Staphylococcus aureus ATCC 29213 after 16 to 20 hrs by broth microdilution assay", "format": "functional", "how_it_was_run": "(§2)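 MIC by broth microdilution in cation-adjusted Mueller-Hinton II medium, following EUCAST and CLSI guidelines; panel of Gram-negative strains plus S. aureus ATCC 29213.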"}, "Escherichia coli [2]": {"system": "Escherichia coli", "test": "Antibacterial activity against Escherichia coli CH3130 harboring tolC deletion mutant after 16 to 20 hrs by broth microdilution assay", "format": "functional", "how_it_was_run": "(§3)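 Broth microdilution MIC in cation-adjusted Mueller-Hinton II medium, following EUCAST and CLSI guidelines; tested on a panel of Gram-negative strains plus S. aureus ATCC 29213 (wild-type).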"}, "[3]": {"biological_target": "Signal peptidase I (Escherichia coli K-12) (UniProt P00803)", "test": "Inhibition of full length Escherichia coli His6-tagged LepB expressed in Escherichia coli C43(DE3) assessed as residual activity at 0.9765625 uM using dabcyl-VEVGGTATAGAFSRPGLE-(EDANS) as substrate preincubated for 10 mins followed by substrate addition measured for 2 hrs by FRET assay relative to control", "how_it_was_run": "as §1"}, "Signal peptidase I [4]": {"biological_target": "T1, Signal peptidase I (Escherichia coli K-12, UniProt P00803)", "T1 sequence (P00803 whole entry)": "as above", "test": "Inhibition of full length Escherichia coli His6-tagged LepB expressed in Escherichia coli C43(DE3) using dabcyl-VEVGGTATAGAFSRPGLE-(EDANS) as substrate preincubated for 10 mins followed by substrate addition measured for 2 hrs by FRET assay", "how_it_was_run": "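Enzyme extracted from the membrane fraction with 1% reduced Triton X-100 and purified by metal-chelation chromatography in 0.5% detergent. Enzyme (final ~50 nM) was pre-incubated with compound for 10 min at 22 °C. The linear rise in EDANS donor fluorescence (dabcyl acceptor) was then followed at 22 °C for 2 h. IC50 came from non-linear regression of sigmoidal rate-versus-concentration curves.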"}, "Acinetobacter baumannii": {"system": "Acinetobacter baumannii", "test": "Antibacterial activity against wild type Acinetobacter baumannii ATCC 19606 after 16 to 20 hrs by broth microdilution assay", "format": "functional", "how_it_was_run": "as §2"}, "Escherichia coli [5]": {"system": "Escherichia coli", "test": "Antibacterial activity against wild type Escherichia coli ATCC 25922 after 16 to 20 hrs by broth microdilution assay", "format": "functional", "how_it_was_run": "as §2"}, "[6]": {"biological_target": "Signal peptidase I (Escherichia coli K-12) (UniProt P00803)", "test": "Inhibition of full length Escherichia coli His6-tagged LepB expressed in Escherichia coli C43(DE3) assessed as residual activity at 0.4882812 uM using dabcyl-VEVGGTATAGAFSRPGLE-(EDANS) as substrate preincubated for 10 mins followed by substrate addition measured for 2 hrs by FRET assay relative to control", "how_it_was_run": "as §1"}, "[7]": {"biological_target": "Signal peptidase I (Escherichia coli K-12) (UniProt P00803)", "test": "Inhibition of full length Escherichia coli His6-tagged LepB expressed in Escherichia coli C43(DE3) assessed as residual activity at 0.241406 uM using dabcyl-VEVGGTATAGAFSRPGLE-(EDANS) as substrate preincubated for 10 mins followed by substrate addition measured for 2 hrs by FRET assay relative to control", "how_it_was_run": "as §1"}, "[8]": {"biological_target": "Signal peptidase I (Escherichia coli K-12) (UniProt P00803)", "test": "Inhibition of full length Escherichia coli His6-tagged LepB expressed in Escherichia coli C43(DE3) assessed as residual activity at 1000 uM using dabcyl-VEVGGTATAGAFSRPGLE-(EDANS) as substrate preincubated for 10 mins followed by substrate addition measured for 2 hrs by FRET assay relative to control", "how_it_was_run": "as §1"}, "[9]": {"biological_target": "Signal peptidase I (Escherichia coli K-12) (UniProt P00803)", "test": "Inhibition of full length Escherichia coli His6-tagged LepB expressed in Escherichia coli C43(DE3) assessed as residual activity at 0.1220703 uM using dabcyl-VEVGGTATAGAFSRPGLE-(EDANS) as substrate preincubated for 10 mins followed by substrate addition measured for 2 hrs by FRET assay relative to control", "how_it_was_run": "as §1"}, "Pseudomonas aeruginosa [10]": {"system": "Pseudomonas aeruginosa", "test": "Antibacterial activity against wild type Pseudomonas aeruginosa PAO1 after 16 to 20 hrs by broth microdilution assay", "format": "functional", "how_it_was_run": "as §2"}, "[11]": {"biological_target": "Signal peptidase I (Escherichia coli K-12) (UniProt P00803)", "test": "Inhibition of full length Escherichia coli His6-tagged LepB expressed in Escherichia coli C43(DE3) assessed as residual activity at 31.25 uM using dabcyl-VEVGGTATAGAFSRPGLE-(EDANS) as substrate preincubated for 10 mins followed by substrate addition measured for 2 hrs by FRET assay relative to control", "how_it_was_run": "as §1"}, "Pseudomonas aeruginosa [12]": {"system": "Pseudomonas aeruginosa", "test": "Antibacterial activity against wild type Pseudomonas aeruginosa PAO750 harboring efflux defective mutant after 16 to 20 hrs by broth microdilution assay", "format": "functional", "how_it_was_run": "as §3"}, "[13]": {"biological_target": "Signal peptidase I (Escherichia coli K-12) (UniProt P00803)", "test": "Inhibition of full length Escherichia coli His6-tagged LepB expressed in Escherichia coli C43(DE3) assessed as residual activity at 7.8125 uM using dabcyl-VEVGGTATAGAFSRPGLE-(EDANS) as substrate preincubated for 10 mins followed by substrate addition measured for 2 hrs by FRET assay relative to control", "how_it_was_run": "as §1"}, "[14]": {"biological_target": "Signal peptidase I (Escherichia coli K-12) (UniProt P00803)", "test": "Inhibition of full length Escherichia coli His6-tagged LepB expressed in Escherichia coli C43(DE3) at 100 uM using dabcyl-VEVGGTATAGAFSRPGLE-(EDANS) as substrate preincubated for 10 mins followed by substrate addition measured for 2 hrs by FRET assay relative to control", "how_it_was_run": "as §1"}, "[15]": {"biological_target": "Signal peptidase I (Escherichia coli K-12) (UniProt P00803)", "test": "Inhibition of full length Escherichia coli His6-tagged LepB expressed in Escherichia coli C43(DE3) assessed as residual activity at 3.90625 uM using dabcyl-VEVGGTATAGAFSRPGLE-(EDANS) as substrate preincubated for 10 mins followed by substrate addition measured for 2 hrs by FRET assay relative to control", "how_it_was_run": "as §1"}, "Escherichia coli [16]": {"system": "Escherichia coli", "test": "Antibacterial activity against Escherichia coli D22 harboring lpxC mutant after 16 to 20 hrs by broth microdilution assay", "format": "functional", "how_it_was_run": "as §3"}, "[17]": {"biological_target": "Signal peptidase I (Escherichia coli K-12) (UniProt P00803)", "test": "Inhibition of full length Escherichia coli His6-tagged LepB expressed in Escherichia coli C43(DE3) assessed as residual activity at 1.953125 uM using dabcyl-VEVGGTATAGAFSRPGLE-(EDANS) as substrate preincubated for 10 mins followed by substrate addition measured for 2 hrs by FRET assay relative to control", "how_it_was_run": "as §1"}, "[18]": {"biological_target": "Signal peptidase I (Escherichia coli K-12) (UniProt P00803)", "test": "Inhibition of full length Escherichia coli His6-tagged LepB expressed in Escherichia coli C43(DE3) assessed as residual activity at 125 uM using dabcyl-VEVGGTATAGAFSRPGLE-(EDANS) as substrate preincubated for 10 mins followed by substrate addition measured for 2 hrs by FRET assay relative to control", "how_it_was_run": "as §1"}, "Signal peptidase I [19]": {"biological_target": "T1, Signal peptidase I", "test": "Inhibition of full length Escherichia coli His6-tagged LepB expressed in Escherichia coli C43(DE3) using dabcyl-VEVGGTATAGAFSRPGLE-(EDANS) as substrate preincubated for 10 mins followed by substrate addition measured after […] by FRET assay"}, "Klebsiella pneumoniae": {"system": "Klebsiella pneumoniae", "test": "Antibacterial activity against wild type Klebsiella pneumoniae […] after 16 to 20 hrs by broth microdilution assay", "format": "functional", "how_it_was_run": "as §2"}, "[20]": {"biological_target": "Signal peptidase I (Escherichia coli K-12) (UniProt P00803)", "test": "Inhibition of full length Escherichia coli His6-tagged LepB expressed in Escherichia coli C43(DE3) assessed as residual activity at 500 uM using dabcyl-VEVGGTATAGAFSRPGLE-(EDANS) as substrate preincubated for 10 mins followed by substrate addition measured for 2 hrs by FRET assay relative to control", "how_it_was_run": "as §1"}, "[21]": {"biological_target": "Signal peptidase I (Escherichia coli K-12) (UniProt P00803)", "test": "Inhibition of full length Escherichia coli His6-tagged LepB expressed in Escherichia coli C43(DE3) assessed as residual activity at 15.625 uM using dabcyl-VEVGGTATAGAFSRPGLE-(EDANS) as substrate preincubated for 10 mins followed by substrate addition measured for 2 hrs by FRET assay relative to control", "how_it_was_run": "as §1"}, "[22]": {"biological_target": "Signal peptidase I (Escherichia coli K-12) (UniProt P00803)", "test": "Inhibition of full length Escherichia coli His6-tagged LepB expressed in Escherichia coli C43(DE3) assessed as residual activity at 250 uM using dabcyl-VEVGGTATAGAFSRPGLE-(EDANS) as substrate preincubated for 10 mins followed by substrate addition measured for 2 hrs by FRET assay relative to control", "how_it_was_run": "as §1"}}}
{"smiles": "CCCCCCCCCC(=O)N1CCC[C@H]1C(=O)N[C@H](C(=O)N[C@@H](C)C(=O)N[C@@H](CC(N)=O)C(=O)N[C@@H](C)C=O)[C@H](C)O", "values": [{"measurement": "Activity", "setting": "[1]", "value": -0.871, "unit": "%"}, {"measurement": "MIC", "setting": "Staphylococcus aureus", "value": "> 128", "unit": "µg/mL"}, {"measurement": "MIC", "setting": "Escherichia coli [2]", "value": "> 128", "unit": "µg/mL"}, {"measurement": "Activity", "setting": "[3]", "value": 48.7, "unit": "%"}, {"measurement": "IC50", "setting": "Signal peptidase I [4]", "value": 1.2, "unit": "µM"}, {"measurement": "MIC", "setting": "Acinetobacter baumannii", "value": "> 128", "unit": "µg/mL"}, {"measurement": "MIC", "setting": "Escherichia coli [5]", "value": "> 128", "unit": "µg/mL"}, {"measurement": "Activity", "setting": "[6]", "value": 64.5, "unit": "%"}, {"measurement": "Activity", "setting": "[7]", "value": 72.6, "unit": "%"}, {"measurement": "Activity", "setting": "[8]", "value": -5.5, "unit": "%"}, {"measurement": "Activity", "setting": "[9]", "value": 77.4, "unit": "%"}, {"measurement": "MIC", "setting": "Pseudomonas aeruginosa [10]", "value": "> 128", "unit": "µg/mL"}, {"measurement": "Activity", "setting": "[11]", "value": 6.54, "unit": "%"}, {"measurement": "MIC", "setting": "Pseudomonas aeruginosa [12]", "value": 128, "unit": "µg/mL"}, {"measurement": "Activity", "setting": "[13]", "value": 20.9, "unit": "%"}, {"measurement": "inhibition", "setting": "[14]", "value": 100, "unit": "%"}, {"measurement": "Activity", "setting": "[15]", "value": 34.7, "unit": "%"}, {"measurement": "MIC", "setting": "Escherichia coli [16]", "value": "> 128", "unit": "µg/mL"}, {"measurement": "Activity", "setting": "[17]", "value": 43.6, "unit": "%"}, {"measurement": "Activity", "setting": "[18]", "value": -3.34, "unit": "%"}, {"measurement": "IC50", "setting": "Signal peptidase I [19]", "value": 6.5, "unit": "µM"}, {"measurement": "MIC", "setting": "Klebsiella pneumoniae", "value": "> 128", "unit": "µg/mL"}, {"measurement": "Activity", "setting": "[20]", "value": -4.44, "unit": "%"}, {"measurement": "Activity", "setting": "[21]", "value": 13, "unit": "%"}, {"measurement": "Activity", "setting": "[22]", "value": -6.1, "unit": "%"}]}
